Data taken from ChEMBL document CHEMBL4732185, “Synthesis, biological evaluation and structure-activity relationship of novel dichloroacetophenones targeting pyruvate dehydrogenase kinases with potent anticancer activity” (Eur J Med Chem, 2021).
pKd: −log10 of the molar value.

Experiments:
[1] = biological target: [Pyruvate dehydrogenase (acetyl-transferring)] kinase isozyme 3, mitochondrial (Homo sapiens, UniProt Q15120); assay: Binding affinity to PDK3 (unknown origin) by isothermal titration calorimetry
Summary of the method: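 Isothermal titration calorimetry at 25 °C. Compound dissolved in DMSO, diluted to 100 µM in buffer and placed in the titration syringe; 250 µL of PDK protein solution in the reaction cell. Titrant added in 2.5 µL increments per injection.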

[2] = test system: A-375; assay: Induction of apoptosis in human A375 cells assessed as viable cells at 5 uM after 12 hrs by annexinV-FITC/propidium iodide staining based flow cytometric analysis (reference value: 97.94%); format: functional; conditions: read-out: Activity
[3] = test system: A-375; assay: Induction of cell cycle arrest in human A375 cells assessed as accumulation at G2 phase at 5 uM after 24 hrs by propidium iodide staining based flow cytometric analysis (reference value: 10.02%); format: functional

Chain of [Pyruvate dehydrogenase (acetyl-transferring)] kinase isozyme 3, mitochondrial (Q15120 whole entry): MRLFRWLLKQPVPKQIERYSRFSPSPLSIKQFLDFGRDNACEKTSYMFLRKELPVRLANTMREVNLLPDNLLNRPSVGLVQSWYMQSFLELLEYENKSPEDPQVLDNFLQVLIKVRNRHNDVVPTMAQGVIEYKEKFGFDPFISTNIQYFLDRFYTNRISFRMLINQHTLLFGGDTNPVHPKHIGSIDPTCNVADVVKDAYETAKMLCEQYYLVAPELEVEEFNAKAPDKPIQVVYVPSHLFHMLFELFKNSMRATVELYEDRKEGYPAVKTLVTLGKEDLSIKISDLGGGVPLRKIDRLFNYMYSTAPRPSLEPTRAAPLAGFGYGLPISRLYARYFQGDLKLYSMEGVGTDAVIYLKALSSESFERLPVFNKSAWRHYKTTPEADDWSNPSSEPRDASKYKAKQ

- pKd [1]: 5.11
SMILES: CC(C)(CO)c1ccc(Nc2ccc(C(=O)C(Cl)Cl)cc2[N+](=O)[O-])cc1
- viability at 5 µM [2]: 82.8%
- Activity [3]: 5.71%
